Rows were chosen to be rich in hits. Some 2.4% of all compounds tested hit in one or more screens of this group.
ARNT-TACC3 inh – ARNT/TACC3 interaction disruption; actives 0.66% (n = 390,000); Q9Y6A5; AlphaScreen His-ARNT PAS-B/GST-TACC3 binding, luminescence; TACC3 fragment carries E629A point mutation; inhibition, % at 9.99 µM;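 active = mean inhibition of replicates at least 50% and at least half of replicates each reaching 50%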;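 also: 0% = complete ARNT plus TACC3 wells and 100% = ARNT alone without TACC3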
S100A4 inh HTS – inhibitors of human S100A4 binding to myosin IIA peptide; P26447; S100A4/TAMRA-MyoIIA peptide fluorescence polarization; inhibition, % at 10.7 µM; actives 0.14% (n = 360,000);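 active = mean inhibition of at least 70% across replicates, with every replicate also reaching that level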
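Material: S100A4 monomer protein / Buffer or medium: 50 mM HEPES pH 7.2, 10 mM CaCl2, 100 mM KCl / Times: 5 min incubation before reading / Benchmarks: neutral control DMSO, positive control TFP / Reagent: labelled myosin peptide probe, 5 nM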
ERAP1 inh – blocks human ERAP1 aminopeptidase activity | inhibition, % at 10.7 µM | recombinant ERAP1, Leu-AMC fluorescence, 60 min | AID 652197 | Q9NZ08 | actives 0.15% (n = 340,000);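 active = mean replicate inhibition of at least 30%, or all replicates individually reaching that 30% level; inactive = mean below 30% and not every replicate reaching it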;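 also: 0% = neutral control wells and 100% = L-leucinethiol positive control wells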
PGC1a acetyl inh – modulators of PGC1a acetylation; actives 0.17% (n = 350,000); U2OS PGC1a acetylation, AlphaScreen anti-acetyl-lysine; with virally co-expressed GCN5 acetyltransferase; inhibition, % at 15.6 µM;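 active = every replicate shows inhibition of at least 40%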;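 also: 0% = neutral control wells and 100% = positive control wells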
Casp6 inh – blocks human caspase-6 cleavage activity. purified caspase-6, Z-VEID-R110 cleavage fluorescence. inhibition, % at 12.5 µM. P55212. actives 0.53% (n = 350,000). AID 686996;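 active = mean inhibition across replicates at least about 35%, with every replicate also reaching that limit, limit read from the data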;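 also: 0% = median of neutral control wells and 100% = no fluorescence left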
Ecoli rRNA inh – selective bacterial rRNA inhibition in E. coli | E. coli WT GFP vs humanized-ribosome RFP mutants, fluorescence, 24 h; stronger effect = lower value; DMSO median 0, no signal -100 | GFP signal change (wild-type ribosome), % (concentration not given with the values) | actives 1.6% (n = 350,000) | AID 720706;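 active = significant combined selectivity score with lowered wild-type GFP, culture density cut under 30%, mutant RFP and density less affected; inactive = any of these conditions unmet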
Starred values were filed as active, the others as inactive.

`O=C(CN1CCN(c2ccc(O)cc2)CC1)Nc1ccccc1C(=O)NCCc1ccccc1` gave ARNT-TACC3 inh 8, S100A4 inh HTS -2, ERAP1 inh 0, PGC1a acetyl inh -8, Casp6 inh -1 and Ecoli rRNA inh -25*.
For COc1ccc(CNC(=O)C[C@@H]2CC[C@H]3[C@@H](COc4ccc(NC(=O)C5CC5)cc4C(=O)N3C)O2)cc1 the results were ARNT-TACC3 inh active, S100A4 inh HTS -3, ERAP1 inh -1, PGC1a acetyl inh 2, Casp6 inh -3 and Ecoli rRNA inh 2.
CO[C@H]1CC[C@H]2CCN(C)C(=O)[C@@H](C)CN(C)C(=O)c3cc(C#N)ccc3OC[C@H]1O2 was read as ARNT-TACC3 inh 3, S100A4 inh HTS -2, ERAP1 inh -1, Casp6 inh 2 and Ecoli rRNA inh 5.
For CC(C)NC(=O)N1CC2(C1)[C@@H](c1ccccc1)[C@@H](CO)N2C(=O)C1CCCC1 the results were S100A4 inh HTS 0, ERAP1 inh 2, PGC1a acetyl inh 5, Casp6 inh -2 and Ecoli rRNA inh 3.
For COc1c(-c2ccc(O)c(O)c2)oc2cc(O)cc(O)c2c1=O the results were ARNT-TACC3 inh 17, S100A4 inh HTS -1, PGC1a acetyl inh -14 and Casp6 inh 48*.
Oc1ccc(CN2CCN(c3ccccc3)CC2)c2cccnc12 was read as ARNT-TACC3 inh 14, S100A4 inh HTS -1, ERAP1 inh 0, PGC1a acetyl inh 12, Casp6 inh 5 and Ecoli rRNA inh -17.
Screening COc1ccc(NC(=O)Nc2ccc3c(c2)C(=O)N([C@H](C)CO)C[C@H](C)[C@@H](CN(C)C(=O)CCC(F)(F)F)OCCCC[C@H](C)O3)cc1 returned ARNT-TACC3 inh -4, PGC1a acetyl inh -1 and Ecoli rRNA inh -2.
For C/C=C/c1ccc([C@@H]2[C@H](CO)N(Cc3ccccn3)[C@H]2CNC(C)=O)cc1 the results were ARNT-TACC3 inh 37*, S100A4 inh HTS -10, ERAP1 inh -3, PGC1a acetyl inh -2, Casp6 inh 0 and Ecoli rRNA inh 4.
Cc1cc(/C([O-])=C(/C(=S)Nc2ccccc2)[n+]2ccccc2)c(C)n1-c1ccccc1 was read as ARNT-TACC3 inh 21 and PGC1a acetyl inh -4.
For O=C(CN1C(=O)NC(Cc2ccccc2)C1=O)Nc1ccc(F)cc1 (stereo unspecified) the results were ARNT-TACC3 inh 1.
`Cc1noc(C)c1NC(=O)N(C)C[C@H]1OCCCC[C@@H](C)Oc2ccc(NC(=O)Nc3ccc4c(c3)OCO4)cc2C(=O)N([C@H](C)CO)C[C@@H]1C` gave ARNT-TACC3 inh -9, S100A4 inh HTS -8, ERAP1 inh -2, PGC1a acetyl inh 11, Casp6 inh -3 and Ecoli rRNA inh 4.
For CO[C@H]1CN(C)C(=O)c2cc(NC(=O)CC(F)(F)F)ccc2OC[C@H](C)N(C(=O)C2CCCCC2)C[C@@H]1C the results were S100A4 inh HTS -25, ERAP1 inh 2, PGC1a acetyl inh 11, Casp6 inh 3 and Ecoli rRNA inh -1.
Screening Cc1cc(C)nc(NC(=O)c2ccc(COc3ccccc3Cl)cc2)c1 returned S100A4 inh HTS 5, ERAP1 inh 1, PGC1a acetyl inh 4, Casp6 inh -6 and Ecoli rRNA inh -24*.
Screening COc1ccc(NC(=O)CC(C)C)c([N+](=O)[O-])c1 returned ARNT-TACC3 inh -3, S100A4 inh HTS -11, ERAP1 inh 2, Casp6 inh 0 and Ecoli rRNA inh -5.
For C=CCc1cccc(/C=N/NC(=O)C[n+]2ccccc2)c1O the results were ARNT-TACC3 inh 80*, S100A4 inh HTS 6, ERAP1 inh 2, PGC1a acetyl inh 12, Casp6 inh -30 and Ecoli rRNA inh -3.
CC(C)(C)[C@@H]1C=C(C(=O)N2CCCC2)O[C@H](OCc2ccc(CO)cc2)C1 was read as S100A4 inh HTS -4, ERAP1 inh -1 and Casp6 inh 2.
For CNC(=O)C[C@H]1CC[C@H]2[C@H](COc3ccc(NC(=O)Nc4c(C)noc4C)cc3C(=O)N2C)O1 the results were ARNT-TACC3 inh 3, PGC1a acetyl inh -8 and Ecoli rRNA inh 2.
